Measurements as given in ChEMBL document CHEMBL2062435, “Synthesis and in vitro antibacterial activity of gemifloxacin derivatives containing a substituted benzyloxime moiety” (2012).

Columns and labels:
Type in all cases: functional
Staphylococcus aureus [1] = assay: Antimicrobial activity against extended spectrum beta-lactamases-producing methicillin-resistant Staphylococcus aureus 10-11 after 18-24 hrs by two-fold serial dilution method
In short: (§1)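 Agar twofold serial dilution MIC against clinical isolates. MIC was taken as the lowest concentration giving complete inhibition of bacterial growth after incubation at 35 °C for 18-24 h.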

Staphylococcus aureus [2] = assay: Antimicrobial activity against extended spectrum beta-lactamases-producing methicillin-sensitive Staphylococcus aureus 10-14 after 18-24 hrs by two-fold serial dilution method
In short: (§2)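 Agar-medium twofold serial dilution against Gram-positive and Gram-negative strains; MIC taken as the lowest compound concentration giving complete inhibition of bacterial growth after incubation at 35 °C for 18-24 h.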

[3] = system: Staphylococcus epidermidis; assay: Antimicrobial activity against extended spectrum beta-lactamases-producing methicillin-resistant Staphylococcus epidermidis 10-10 after 18-24 hrs by two-fold serial dilution method; in short: as §1
[4] = system: Staphylococcus epidermidis; assay: Antimicrobial activity against extended spectrum beta-lactamases-producing methicillin-resistant Staphylococcus epidermidis 10-13 after 18-24 hrs by two-fold serial dilution method; in short: as §1
[5] = system: Staphylococcus epidermidis; assay: Antimicrobial activity against extended spectrum beta-lactamases-producing methicillin-sensitive Staphylococcus epidermidis 10-11 after 18-24 hrs by two-fold serial dilution method; in short: as §2
[6] = system: Staphylococcus epidermidis; assay: Antimicrobial activity against extended spectrum beta-lactamases-producing methicillin-sensitive Staphylococcus epidermidis 10-13 after 18-24 hrs by two-fold serial dilution method; in short: as §2
[7] = system: Staphylococcus epidermidis; assay: Antimicrobial activity against extended spectrum beta-lactamases-producing methicillin-sensitive Staphylococcus epidermidis 10-15 after 18-24 hrs by two-fold serial dilution method; in short: as §2
Enterococcus faecalis = assay: Antimicrobial activity against Enterococcus faecalis 10-5 after 18-24 hrs by two-fold serial dilution method; in short: as §2
Escherichia coli [8] = assay: Antimicrobial activity against Escherichia coli 10-1 after 18-24 hrs by two-fold serial dilution method; in short: as §2
Escherichia coli [9] = assay: Antimicrobial activity against extended spectrum beta-lactamases-producing Escherichia coli 10-2 after 18-24 hrs by two-fold serial dilution method; in short: as §2
Escherichia coli [10] = assay: Antimicrobial activity against Escherichia coli 10-3 after 18-24 hrs by two-fold serial dilution method; in short: as §2
Escherichia coli [11] = assay: Antimicrobial activity against extended spectrum beta-lactamases-producing Escherichia coli 10-3 after 18-24 hrs by two-fold serial dilution method; in short: as §2
Klebsiella pneumoniae = assay: Antimicrobial activity against Klebsiella pneumoniae 10-4 after 18-24 hrs by two-fold serial dilution method; in short: as §2
Staphylococcus aureus [12] = assay: Antimicrobial activity against methicillin-resistant Staphylococcus aureus clinical isolate after 18-24 hrs by two-fold serial dilution method; in short: as §1
Staphylococcus aureus [13] = assay: Ratio of levofloxacin MIC to compound MIC for Staphylococcus aureus ATCC […] after 18-24 hrs by two-fold serial dilution method
[14] = system: Staphylococcus epidermidis; assay: Ratio of levofloxacin MIC to compound MIC for extended spectrum beta-lactamases-producing methicillin-sensitive Staphylococcus epidermidis 10-11 after 18-24 hrs by two-fold serial dilution method
In short: (§3)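 MICs were determined by the standard twofold serial dilution method on agar media against the test strains, with levofloxacin run as a reference. MIC is the lowest concentration giving complete inhibition of bacterial growth after 18–24 h incubation at 35 °C. The ratio is levofloxacin MIC divided by test-compound MIC.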

[15] = system: Staphylococcus epidermidis; assay: Ratio of levofloxacin MIC to compound MIC for extended spectrum beta-lactamases-producing methicillin-sensitive Staphylococcus epidermidis 10-13 after 18-24 hrs by two-fold serial dilution method; in short: as §3
Enterococcus faecium = assay: Ratio of levofloxacin MIC to compound MIC for Enterococcus faecium 10-9 after 18-24 hrs by two-fold serial dilution method
Streptococcus pneumoniae [16] = assay: Ratio of levofloxacin MIC to compound MIC for extended spectrum beta-lactamases-producing Streptococcus pneumoniae 10-4 after 18-24 hrs by two-fold serial dilution method; in short: as §3
Staphylococcus aureus [17] = assay: Ratio of gemifloxacin MIC to compound MIC for extended spectrum beta-lactamases-producing methicillin-sensitive Staphylococcus aureus 10-13 after 18-24 hrs by two-fold serial dilution method
[18] = system: Staphylococcus epidermidis; assay: Ratio of gemifloxacin MIC to compound MIC for extended spectrum beta-lactamases-producing methicillin-sensitive Staphylococcus epidermidis 10-11 after 18-24 hrs by two-fold serial dilution method
Streptococcus pneumoniae [19] = assay: Ratio of gemifloxacin MIC to compound MIC for extended spectrum beta-lactamases-producing Streptococcus pneumoniae 10-4 after 18-24 hrs by two-fold serial dilution method

COc1ccc(OC)c(CO/N=C2\CN(c3nc4c(cc3F)c(=O)c(C(=O)O)cn4C3CC3)CC2CN)c1.CS(=O)(=O)O (racemic)
MIC (Staphylococcus aureus [1]): 1 µg/mL
MIC (Staphylococcus aureus [2]): 0.03 µg/mL
MIC [3]: 0.25 µg/mL
MIC [4]: 0.25 µg/mL
MIC [5]: 0.25 µg/mL
MIC [6]: 0.03 µg/mL
MIC [7]: 4 µg/mL
MIC (Enterococcus faecalis): 0.25 µg/mL
MIC (Escherichia coli [8]): > 128 µg/mL
MIC (Escherichia coli [9]): > 128 µg/mL
MIC (Escherichia coli [10]): > 128 µg/mL
MIC (Escherichia coli [11]): > 128 µg/mL
MIC (Klebsiella pneumoniae): > 128 µg/mL
MIC50 (Staphylococcus aureus [12]): 0.5 µg/mL
MIC90 (Staphylococcus aureus [12]): 1 µg/mL
Ratio (Staphylococcus aureus [13]): 8
Ratio [14]: 8
Ratio [15]: 8
Ratio (Enterococcus faecium): 8
Ratio (Streptococcus pneumoniae [16]): 8
Ratio (Staphylococcus aureus [17]): 2
Ratio [18]: 2
Ratio (Streptococcus pneumoniae [19]): 2
